The values below come from ChEMBL document CHEMBL1938255, “Novel 1-hydroxypiperazine-2,6-diones as new leads in the inhibition of metalloproteinases” (J Med Chem, 2011).

Data set [1] concerns the target Stromelysin-1 (Homo sapiens, UniProt P08254). Description: Inhibition of MMP3 using Mca-Arg-Pro-Lys-Pro-Val-Glu-Nva-Trp-Arg-Lys(Dnp)-NH2 as substrate preincubated for 4 hrs measured every 15 secs for 20 mins by fluorescence analysis. In outline: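 Pro-MMP3 activated with trypsin 5 μg/mL, 30 min, 37 °C, then soybean trypsin inhibitor 62 μg/mL. Enzyme at 5 nM final was incubated 4 h at 25 °C with seven inhibitor concentrations in Tris 50 mM pH 7.5, NaCl 150 mM, CaCl2 10 mM, Brij 35 0.05%, DMSO 1%.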

The target of data set [2] is Neutrophil collagenase (Homo sapiens, UniProt P22894). Description: Inhibition of human recombinant MMP8 using Mca-Lys-Pro-Leu-Gly-Leu-Dap(Dnp)-Ala-Arg-NH2 as substrate preincubated for 4 hrs measured every 15 secs for 20 mins by fluorescence analysis. In outline:
(§1)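 The proenzymes were activated with 2 mM APMA for 1 h at 37 °C. Final enzyme was 0.5 nM for MMP2 and 1.5 nM for MMP8. Each was incubated 4 h at 25 °C with seven inhibitor concentrations in pH 7.5 Tris/NaCl/CaCl2/Brij 35/1% DMSO buffer. With 2 μM substrate, fluorescence (325/395 nm) was read every 15 s for 20 min. IC50 came from fractional initial velocity; mean of three independent runs.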

Data set [3] concerns the target 72 kDa type IV collagenase (Homo sapiens, UniProt P08253). Kind of data set: Inhibition of human recombinant MMP2 using Mca-Lys-Pro-Leu-Gly-Leu-Dap(Dnp)-Ala-Arg-NH2 as substrate preincubated for 4 hrs measured every 15 secs for 20 mins by fluorescence analysis. In outline: as §1
The target in data set [4] is Matrix metalloproteinase-9 (Homo sapiens, UniProt P14780). Kind of data set: Inhibition of human recombinant MMP9 using Mca-Lys-Pro-Leu-Gly-Leu-Dap(Dnp)-Ala-Arg-NH2 as substrate preincubated for 4 hrs measured every 15 secs for 20 mins by fluorescence analysis. In short, it runs like this: (§2)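 APMA activation at 1 mM, 1 h, 37 °C. Final enzyme was 0.3 nM for MMP13 and 1.3 nM for MMP9. Enzyme and inhibitor (seven concentrations) were incubated 4 h at 25 °C in Tris 50 mM pH 7.5 buffer with 150 mM NaCl, 10 mM CaCl2, 0.05% Brij 35, 1% DMSO. Substrate 2 μM final, ex 325/em 395 nm, every 15 s over 20 min. IC50 via Vi/Vo = 1/(1+[I]/IC50); three experiments averaged.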
Matrix metalloproteinase-9, sequence (P14780 whole entry): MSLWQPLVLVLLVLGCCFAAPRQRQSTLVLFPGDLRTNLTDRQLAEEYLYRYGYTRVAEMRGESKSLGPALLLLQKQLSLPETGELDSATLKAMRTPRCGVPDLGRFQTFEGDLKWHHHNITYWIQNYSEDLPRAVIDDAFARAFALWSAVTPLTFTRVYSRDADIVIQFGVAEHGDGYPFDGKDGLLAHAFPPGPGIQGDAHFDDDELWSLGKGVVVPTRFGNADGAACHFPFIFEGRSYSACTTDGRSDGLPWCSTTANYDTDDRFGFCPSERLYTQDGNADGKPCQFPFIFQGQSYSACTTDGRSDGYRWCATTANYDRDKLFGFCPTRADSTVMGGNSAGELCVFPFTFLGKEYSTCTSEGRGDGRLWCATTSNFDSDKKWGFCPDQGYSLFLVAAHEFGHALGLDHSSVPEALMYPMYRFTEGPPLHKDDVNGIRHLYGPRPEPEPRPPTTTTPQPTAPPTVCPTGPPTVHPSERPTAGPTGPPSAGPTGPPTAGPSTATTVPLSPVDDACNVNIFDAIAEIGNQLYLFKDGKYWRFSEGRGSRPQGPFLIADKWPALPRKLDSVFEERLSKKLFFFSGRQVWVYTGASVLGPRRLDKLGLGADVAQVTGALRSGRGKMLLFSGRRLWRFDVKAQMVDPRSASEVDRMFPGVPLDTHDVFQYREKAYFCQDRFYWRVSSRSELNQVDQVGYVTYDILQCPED

Data set [5] addresses Macrophage metalloelastase (Homo sapiens, UniProt P39900). Kind of data set: Inhibition of MMP12 using Mca-Lys-Pro-Leu-Gly-Leu-Dap(Dnp)-Ala-Arg-NH2 as substrate preincubated for 4 hrs measured every 15 secs for 20 mins by fluorescence analysis. In short, it runs like this: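 Pro-MMP12 was autoactivated for 30 h at 37 °C in assay buffer (Tris 50 mM pH 7.5, NaCl 150 mM, CaCl2 10 mM, Brij 35 0.05%, DMSO 1%). Enzyme at 1.0 nM final was incubated 4 h at 25 °C with seven inhibitor concentrations. Substrate 2 μM final, fluorescence ex 325/em 395 nm every 15 s for 20 min. IC50 via initial-velocity equation; mean of three experiments.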

For data set [6], the target named is T1, Interstitial collagenase (Homo sapiens, UniProt P03956).
T1 sequence (P03956 whole entry): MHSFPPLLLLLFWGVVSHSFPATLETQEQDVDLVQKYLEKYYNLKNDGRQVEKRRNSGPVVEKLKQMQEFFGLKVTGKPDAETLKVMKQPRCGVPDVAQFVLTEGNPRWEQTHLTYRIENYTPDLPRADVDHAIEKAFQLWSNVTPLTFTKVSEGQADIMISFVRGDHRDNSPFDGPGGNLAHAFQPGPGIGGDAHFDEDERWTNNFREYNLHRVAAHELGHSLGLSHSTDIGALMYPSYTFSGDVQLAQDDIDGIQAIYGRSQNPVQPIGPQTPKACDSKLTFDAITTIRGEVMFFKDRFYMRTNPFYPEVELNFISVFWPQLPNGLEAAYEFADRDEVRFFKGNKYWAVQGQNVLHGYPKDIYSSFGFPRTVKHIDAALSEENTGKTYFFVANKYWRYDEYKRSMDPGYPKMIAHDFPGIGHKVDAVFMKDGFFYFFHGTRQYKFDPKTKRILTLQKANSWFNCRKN
Kind of data set: Inhibition of MMP1 using Mca-Lys-Pro-Leu-Gly-Leu-Dap(Dnp)-Ala-Arg-NH2 as substrate preincubated for 4 hrs measured every 15 secs for 20 mins by fluorescence analysis. In short, it runs like this:
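Pro-MMP1 activated with 2 mM APMA, 2 h, 37 °C. Enzyme at 2.0 nM final was preincubated 4 h at 25 °C with inhibitor at seven concentrations in Tris 50 mM pH 7.5, NaCl 150 mM, CaCl2 10 mM, Brij 35 0.05%, DMSO 1%. Substrate was 2 μM final, read ex 325/em 395 nm every 15 s for 20 min. IC50 from Vi/Vo = 1/(1+[I]/IC50); mean of three experiments.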

Data set [7] has as its target Matrix metalloproteinase-14 (Homo sapiens, UniProt P50281). Description: Inhibition of human recombinant MMP14 using Mca-Lys-Pro-Leu-Gly-Leu-Dap(Dnp)-Ala-Arg-NH2 as substrate preincubated for 4 hrs measured every 15 secs for 20 mins by fluorescence analysis. In short, it runs like this: (§3)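 Catalytic domains of MMP14 (1.0 nM final) and MMP16 (15 nM), and TACE (7.5 nM), were incubated 4 h at 25 °C with seven inhibitor concentrations. Buffer was Tris 50 mM pH 7.5, NaCl 150 mM, CaCl2 10 mM, Brij 35 0.05%, DMSO 1%. Substrate 2 μM final; hydrolysis read at 325/395 nm every 15 s for 20 min. IC50 from Vi/Vo = 1/(1+[I]/IC50); mean of three experiments.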

Data set [8] has as its target Collagenase 3 (Homo sapiens, UniProt P45452). Kind of data set: Inhibition of MMP13 using Mca-Lys-Pro-Leu-Gly-Leu-Dap(Dnp)-Ala-Arg-NH2 as substrate preincubated for 4 hrs measured every 15 secs for 20 mins by fluorescence analysis. In short, it runs like this:
as §2

The target of data set [9] is Disintegrin and metalloproteinase domain-containing protein 17 (Homo sapiens, UniProt P78536). Kind of data set: Inhibition of TACE using Mca-Lys-Pro-Leu-Gly-Leu-Dap(Dnp)-Ala-Arg-NH2 as substrate preincubated for 4 hrs measured every 15 secs for 20 mins by fluorescence analysis. In outline: as §3
Disintegrin and metalloproteinase domain-containing protein 17, sequence (P78536 whole entry, the tested form may be a part): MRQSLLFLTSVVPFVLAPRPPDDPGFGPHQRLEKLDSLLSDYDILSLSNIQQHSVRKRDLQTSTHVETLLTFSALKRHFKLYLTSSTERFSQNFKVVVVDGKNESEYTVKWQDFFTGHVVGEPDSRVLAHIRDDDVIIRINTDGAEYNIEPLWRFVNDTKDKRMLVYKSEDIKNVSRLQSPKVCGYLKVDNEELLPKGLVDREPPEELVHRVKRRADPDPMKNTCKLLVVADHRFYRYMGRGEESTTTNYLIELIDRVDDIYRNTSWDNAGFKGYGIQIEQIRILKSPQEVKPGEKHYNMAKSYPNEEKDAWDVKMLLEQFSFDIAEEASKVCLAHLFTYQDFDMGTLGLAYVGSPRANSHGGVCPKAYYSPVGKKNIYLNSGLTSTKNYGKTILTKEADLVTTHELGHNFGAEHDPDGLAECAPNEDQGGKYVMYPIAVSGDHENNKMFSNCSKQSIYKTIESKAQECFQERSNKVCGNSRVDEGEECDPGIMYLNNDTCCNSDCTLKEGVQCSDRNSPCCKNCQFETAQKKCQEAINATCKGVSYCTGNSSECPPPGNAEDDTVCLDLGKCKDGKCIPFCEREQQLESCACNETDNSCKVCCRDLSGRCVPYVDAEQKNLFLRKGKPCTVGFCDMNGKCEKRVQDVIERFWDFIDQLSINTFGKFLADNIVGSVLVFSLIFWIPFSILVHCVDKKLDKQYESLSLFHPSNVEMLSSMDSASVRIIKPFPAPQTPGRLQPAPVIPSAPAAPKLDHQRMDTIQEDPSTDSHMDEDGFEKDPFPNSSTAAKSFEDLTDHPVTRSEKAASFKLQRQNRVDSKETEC
In data set [10] the target is Matrix metalloproteinase-16 (Homo sapiens, UniProt P51512). Kind of data set: Inhibition of human recombinant MMP16 using Mca-Lys-Pro-Leu-Gly-Leu-Dap(Dnp)-Ala-Arg-NH2 as substrate preincubated for 4 hrs measured every 15 secs for 20 mins by fluorescence analysis. In short, it runs like this: as §3
Matrix metalloproteinase-16, sequence (P51512 whole entry): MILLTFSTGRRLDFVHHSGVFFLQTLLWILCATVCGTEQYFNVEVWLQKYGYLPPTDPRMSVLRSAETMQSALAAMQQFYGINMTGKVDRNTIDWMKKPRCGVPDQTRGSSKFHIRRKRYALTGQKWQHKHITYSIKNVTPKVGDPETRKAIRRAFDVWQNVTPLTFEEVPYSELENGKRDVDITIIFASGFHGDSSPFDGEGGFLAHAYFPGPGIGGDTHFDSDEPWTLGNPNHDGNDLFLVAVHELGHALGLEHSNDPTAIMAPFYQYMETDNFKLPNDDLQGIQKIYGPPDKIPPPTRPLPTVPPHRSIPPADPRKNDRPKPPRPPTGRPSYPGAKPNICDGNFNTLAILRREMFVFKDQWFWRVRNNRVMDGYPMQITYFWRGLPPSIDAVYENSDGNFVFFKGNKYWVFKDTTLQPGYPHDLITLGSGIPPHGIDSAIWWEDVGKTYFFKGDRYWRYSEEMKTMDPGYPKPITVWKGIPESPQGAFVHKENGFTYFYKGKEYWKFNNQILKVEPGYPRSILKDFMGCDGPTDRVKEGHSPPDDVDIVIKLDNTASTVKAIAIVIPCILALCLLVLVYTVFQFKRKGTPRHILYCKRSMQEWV
A short description of data set [11]: Stability in D2O assessed as compound decomposition at pD 7 after 24 hrs by NMR spectroscopy. The class given is physicochemical. Conditions: pH 7, read-out: Drug metabolism.
A short description of data set [12]: Stability in D2O assessed as compound decomposition at pD 2 after 48 hrs by NMR spectroscopy. The class given is physicochemical. The following applies: pH 2, read-out: Drug metabolism.
A short description of data set [13]: Stability in D2O assessed as compound decomposition at pD 7 after 20 days by NMR spectroscopy. The class given is physicochemical. Conditions: pH 7, read-out: Drug metabolism.
Data set [14] is described as follows: Stability in D2O assessed as compound decomposition at pD 2 after 10 days by NMR spectroscopy. It is filed as physicochemical. Conditions: pH 2, read-out: Drug metabolism.
Data set [15] in a line: Stability in D2O assessed as compound decomposition at pD 2 after 5 days by NMR spectroscopy. The class given is physicochemical. The following applies: pH 2, read-out: Drug metabolism.
Data set [16] concerns the target T2, Matrilysin (Homo sapiens, UniProt P09237).
T2 sequence (P09237 whole entry): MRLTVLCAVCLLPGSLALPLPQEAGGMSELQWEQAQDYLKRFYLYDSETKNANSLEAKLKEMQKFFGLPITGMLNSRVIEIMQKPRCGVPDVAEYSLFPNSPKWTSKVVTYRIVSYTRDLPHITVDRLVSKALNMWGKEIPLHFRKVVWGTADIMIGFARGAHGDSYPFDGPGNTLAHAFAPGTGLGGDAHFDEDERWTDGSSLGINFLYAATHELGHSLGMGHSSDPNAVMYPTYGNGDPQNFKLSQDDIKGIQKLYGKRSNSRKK
Kind of data set: Inhibition of MMP7 using Mca-Lys-Pro-Leu-Gly-Leu-Dap(Dnp)-Ala-Arg-NH2 as substrate preincubated for 4 hrs measured every 15 secs for 20 mins by fluorescence analysis. In outline: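 Pro-MMP7 activated with 3.3 mM APMA, 2 h, 37 °C, then used at 1.3 nM final. Enzyme was preincubated with seven inhibitor concentrations for 4 h at 25 °C in pH 7.5 Tris buffer with NaCl, CaCl2, Brij 35 and 1% DMSO. Fluorogenic substrate 2 μM final; fluorescence (325/395 nm) recorded every 15 s for 20 min. IC50 from initial-velocity ratio; mean of three experiments.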

A short description of data set [17]: Stability in D2O assessed as compound decomposition at pD 7 after 3 days by NMR spectroscopy. The class given is physicochemical. The following applies: pH 7, read-out: Drug metabolism.
Data set [18] can be described thus: Stability in D2O assessed as compound decomposition at pD 2 after 24 hrs by NMR spectroscopy. Conditions: pH 2, read-out: Drug metabolism. It is filed as physicochemical.
The nature of data set [19]: Stability in D2O assessed as compound decomposition at pD 7 after 5 days by NMR spectroscopy. It is filed as physicochemical. Conditions: pH 7, read-out: Drug metabolism.

Neutrophil collagenase, sequence (P22894 whole entry): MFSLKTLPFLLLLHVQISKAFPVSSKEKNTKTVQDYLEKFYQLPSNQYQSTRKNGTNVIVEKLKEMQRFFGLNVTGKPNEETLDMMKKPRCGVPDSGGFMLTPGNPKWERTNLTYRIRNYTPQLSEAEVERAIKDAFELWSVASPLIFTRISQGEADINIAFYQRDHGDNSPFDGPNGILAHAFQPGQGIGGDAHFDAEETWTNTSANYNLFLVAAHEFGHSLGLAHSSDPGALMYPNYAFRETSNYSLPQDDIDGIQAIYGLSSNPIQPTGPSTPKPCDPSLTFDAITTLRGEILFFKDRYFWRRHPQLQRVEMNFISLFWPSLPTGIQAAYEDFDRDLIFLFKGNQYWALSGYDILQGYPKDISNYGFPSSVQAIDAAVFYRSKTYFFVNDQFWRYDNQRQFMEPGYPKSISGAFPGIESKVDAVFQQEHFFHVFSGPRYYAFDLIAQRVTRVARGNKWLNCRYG
Stromelysin-1, sequence (P08254 whole entry): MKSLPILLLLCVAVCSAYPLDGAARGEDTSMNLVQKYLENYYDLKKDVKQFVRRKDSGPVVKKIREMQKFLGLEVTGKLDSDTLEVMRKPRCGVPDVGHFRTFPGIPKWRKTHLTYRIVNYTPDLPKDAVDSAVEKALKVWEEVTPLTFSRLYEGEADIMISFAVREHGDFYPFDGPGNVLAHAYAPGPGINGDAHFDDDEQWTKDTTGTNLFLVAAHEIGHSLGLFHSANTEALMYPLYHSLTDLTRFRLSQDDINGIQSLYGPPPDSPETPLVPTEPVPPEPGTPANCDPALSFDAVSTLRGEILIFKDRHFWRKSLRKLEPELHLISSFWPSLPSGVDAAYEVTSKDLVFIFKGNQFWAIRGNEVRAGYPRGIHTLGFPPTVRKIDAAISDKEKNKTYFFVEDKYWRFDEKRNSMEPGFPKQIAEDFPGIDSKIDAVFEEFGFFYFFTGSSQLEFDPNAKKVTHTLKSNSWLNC
72 kDa type IV collagenase, sequence (P08253 whole entry): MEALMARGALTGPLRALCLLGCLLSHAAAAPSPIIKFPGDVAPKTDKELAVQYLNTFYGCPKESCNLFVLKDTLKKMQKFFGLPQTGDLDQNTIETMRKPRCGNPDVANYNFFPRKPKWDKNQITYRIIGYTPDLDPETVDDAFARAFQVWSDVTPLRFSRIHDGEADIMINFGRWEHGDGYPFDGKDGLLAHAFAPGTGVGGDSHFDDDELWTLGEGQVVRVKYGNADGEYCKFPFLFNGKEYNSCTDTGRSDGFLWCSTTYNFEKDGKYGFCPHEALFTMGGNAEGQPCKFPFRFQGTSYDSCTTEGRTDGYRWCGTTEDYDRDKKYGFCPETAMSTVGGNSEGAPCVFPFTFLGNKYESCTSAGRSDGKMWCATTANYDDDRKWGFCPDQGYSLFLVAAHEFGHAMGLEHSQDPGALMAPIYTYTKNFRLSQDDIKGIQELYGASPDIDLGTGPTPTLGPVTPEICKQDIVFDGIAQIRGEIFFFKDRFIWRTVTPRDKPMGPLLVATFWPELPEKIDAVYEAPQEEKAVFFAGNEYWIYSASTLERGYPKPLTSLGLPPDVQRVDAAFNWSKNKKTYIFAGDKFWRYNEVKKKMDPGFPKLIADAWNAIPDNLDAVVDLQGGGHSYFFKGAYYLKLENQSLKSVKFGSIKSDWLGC
Macrophage metalloelastase, sequence (P39900 whole entry): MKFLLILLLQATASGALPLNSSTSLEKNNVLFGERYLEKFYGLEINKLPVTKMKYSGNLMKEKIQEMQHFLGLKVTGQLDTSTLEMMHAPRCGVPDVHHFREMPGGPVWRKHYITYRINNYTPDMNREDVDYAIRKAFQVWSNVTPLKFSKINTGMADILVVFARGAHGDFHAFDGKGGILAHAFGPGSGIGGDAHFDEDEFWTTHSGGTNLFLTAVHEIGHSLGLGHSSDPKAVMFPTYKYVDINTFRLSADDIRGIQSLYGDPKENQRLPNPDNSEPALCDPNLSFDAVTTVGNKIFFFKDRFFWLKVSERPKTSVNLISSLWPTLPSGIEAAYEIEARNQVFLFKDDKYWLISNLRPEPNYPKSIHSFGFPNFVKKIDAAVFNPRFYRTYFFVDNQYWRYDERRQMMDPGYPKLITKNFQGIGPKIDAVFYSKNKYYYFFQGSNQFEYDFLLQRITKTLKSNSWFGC

What is called IC50 is the concentration needed to halve the response being measured. Turning to `CC(C)[C@H](C(=O)NO)N(CC(=O)O)S(=O)(=O)c1ccc(Oc2ccccc2)cc1`, in [1], the half-maximal inhibitory concentration (IC50) is 6.7 nM.
As to `CC(C)[C@@H]1C(=O)N(O)C(=O)CN1S(=O)(=O)c1ccc(-c2ccccc2)cc1`, the IC50 turned out to be 67 nM in data set [2]; 240 nM in [3]; 660 nM in [4]; 19 nM in [5]; 1300 nM in data set [6]; 3900 nM in [7]. Also, the concentration for half-maximal inhibition (IC50) in [1] is 3900 nM; in [8], 52 nM; in [9], 16000 nM; in data set [10] it was 2200 nM.
Take `CC(C)[C@@H]1C(=O)N(O)C(=O)CN1S(=O)(=O)c1ccc(Oc2ccccc2)cc1`: the IC50 in data set [2] was 21 nM; in data set [3], 30 nM; in data set [4], 30 nM; in data set [5] it was 23 nM; in data set [6], 1600 nM; in [7], 83 nM. Besides, the IC50 in data set [1] turned out to be 220 nM; in [8], 9.5 nM; in [9] it was 10000 nM; in data set [10] it was 39 nM.
As to `COc1ccc(S(=O)(=O)N2CC(=O)N(O)C(=O)[C@H]2C(C)C)cc1`, the degraded at 24 h in data set [11] and in data set [18] was < 1% in each case. Also, the IC50 in [2] came out at 300 nM; in [3], 1200 nM; in [4] it was 690 nM; in data set [5] it was 66 nM; in data set [6], 4900 nM; in data set [7], 2200 nM. In addition, the concentration for half-maximal inhibition (IC50) came to 3400 nM in [1]; 300 nM in data set [8]; 33000 nM in [9]; 39000 nM in [16]; 1100 nM in data set [10]. In addition, in [12], the degraded at 48 h was found to be 2%. For the same compound, in data set [13], the degraded at 480 h stood at 7%. In [14], the degraded at 240 h was 8%. The results for the degraded at 120 h in [15] and in data set [19] were 5% and 6%, respectively. Further, in data set [17], the degraded at 72 h turned out to be 3%.
In turn, `COc1ccc(S(=O)(=O)N(Cc2cccnc2)[C@@H](C(=O)NO)C(C)C)cc1` [CGS-27023A] came in with an IC50 in data set [16] of 380 nM.
